SIRT5 inh: SIRT5 desuccinylase inhibitors, primary screen, biochemical, fluorescence imaging, single point, set 5; inhibition, % at 15 µM; Purified SirT5, succinyl-peptide AMC, trypsin-coupled fluorescence; AID 652115, 2013; 330,000 compounds, 1.1% hits; in the data active = inhibition above about 15%; inconclusive = no clear call, values can overlap the other calls
Target sequence (Q9NXA8 whole entry, looked up): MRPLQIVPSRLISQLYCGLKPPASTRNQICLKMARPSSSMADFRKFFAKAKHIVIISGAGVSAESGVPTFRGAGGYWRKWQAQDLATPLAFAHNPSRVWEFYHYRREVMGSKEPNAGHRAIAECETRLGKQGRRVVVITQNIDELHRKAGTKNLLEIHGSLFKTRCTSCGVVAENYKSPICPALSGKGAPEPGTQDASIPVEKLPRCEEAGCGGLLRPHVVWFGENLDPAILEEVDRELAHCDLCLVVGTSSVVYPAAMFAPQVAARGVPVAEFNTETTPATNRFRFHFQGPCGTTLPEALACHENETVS
MLL AF4-AF9 inh: inhibitors of AF4 peptide binding to AF9, primary screen, biochemical, AlphaScreen, biotin-AF4 peptide, FLAG-AF9, single point | Protein AF-9 (Homo sapiens), P42568 | inhibition, % at 10 µM | 350,000 compounds, 0.47% hits;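 active = every replicate reaching a set inhibition limit, whatever the replicate mean, cut at about 25% in these data; inconclusive = mean inhibition reaches that limit but some replicates miss it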
CaV13 ICDI inh: Primary screen for inhibitors of IQ motif and Ca2+-dependent inactivation inhibitor domain binding in CACNA1D, Förster resonance energy transfer in living cells, …; inhibition, % at 12.3 µM; 340,000 compounds, 0.098% hits; HEK cells, CFP/YFP FRET ICDI-IQ, plate reader, 10 min; percent FRET-ratio fall versus neutral wells; AID 743397;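 active = mean replicate inhibition of at least 30% and at least 1% of replicates passing that level; inconclusive = only one of the two criteria is met; inactive = neither criterion is met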
DENV2 CPE: inhibitors of DENV2 cytopathic effect, primary screen, cell-based, plate reader, single concentration; CPE inhibition, % at 9.99 µM; DENV2-infected cells, cytopathic effect rescue; AID 651640, 2012; 350,000 compounds, 1.7% hits; in the data active = CPE inhibition above about 20%, passing the limit was not always enough; inconclusive = no clear call, values can overlap the other calls; tested in BHK-21 cells
S100A4 inh HTS: inhibitors of S100A4-myosin IIA peptide binding, primary screen, biochemical, fluorescence polarization, TAMRA-MyoIIA peptide; Protein S100-A4 (Homo sapiens), P26447; inhibition, % at 10.7 µM; 360,000 compounds, 0.14% hits;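 active = mean inhibition of at least 70% across replicates, with every replicate also reaching that level; inconclusive = mean inhibition reaches 70% but some replicates fall short; inactive = mean inhibition below 70%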
Target sequence (P26447 whole entry, looked up): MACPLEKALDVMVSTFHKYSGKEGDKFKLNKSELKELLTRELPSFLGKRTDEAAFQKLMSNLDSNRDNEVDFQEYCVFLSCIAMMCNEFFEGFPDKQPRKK
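Compound dosing: one dose per compound; test system: human S100A4 monomer with TAMRA-labelled myosin IIA peptide; probe or stimulus: TAMRA-labelled myosin IIA heavy-chain peptide probe, 5 nM; medium: HEPES buffer with Ca2+, pH 7.2; schedule: 5 min incubation before reading; benchmarks: neutral control DMSO, positive control TFP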
Each line names hits and unclear results; the compound was inactive in the other large screens; ! = a repeat was not active. A selection: hits, their analogues and other compounds. The true share with any hit is near 2.7%.

CCOC(=O)C1(CCOc2ccccc2)CCN(Cc2cccc3nonc23)CC1	MLL AF4-AF9 inh 26
COc1cccc(-c2ccc([C@H]3[C@H](CO)N4CCCCN(CC5CCOCC5)C[C@@H]34)cc2)c1	none (no result: CaV13 ICDI inh)
CCC(=O)N1CC2(C1)[C@H](c1ccccc1)[C@@H](CO)N2C(=O)NC(C)C	DENV2 CPE 29 (no result: CaV13 ICDI inh)
COC(=O)[C@H](Cc1ccccc1)NC(=O)NCc1ccc(C)cc1	none
O=C(c1ccccc1)N1C[C@@H]2[C@H](c3ccccc31)[C@@H](CO)N2Cc1ccccc1F	none (no result: CaV13 ICDI inh)
CC1CCC/C(=C\Nc2ccc(C(=O)O)c(O)c2)C1=O (configuration not stated)	SIRT5 inh 29, MLL AF4-AF9 inh inconclusive
C[C@H](CO)N1C[C@H](C)[C@H](CN(C)C)Oc2c(NC(=O)Nc3cccc4ccccc34)cccc2C1=O	DENV2 CPE 33.6, S100A4 inh HTS inconclusive (no result: CaV13 ICDI inh)
O=C(CCN1CCCCC1)N[C@H]1CC[C@@H](CCNS(=O)(=O)c2ccc(Cl)cc2)O[C@H]1CO	S100A4 inh HTS 82 (no result: CaV13 ICDI inh)
N#Cc1cccc(-c2ccc3c(c2)[C@@H]2[C@@H](CCN2S(=O)(=O)c2ccccc2F)[C@H](CO)N3)c1	none (no result: CaV13 ICDI inh)
CC[C@H](C)[C@H](NC(N)=O)C(=O)NNC(=O)c1ccc(COc2cccc3cccnc23)cc1	MLL AF4-AF9 inh 35
CC(C)NC(=O)Nc1ccc2c(c1)C(=O)N([C@H](C)CO)C[C@@H](C)[C@@H](CN(C)Cc1ccc(C(=O)O)cc1)OCCCC[C@H](C)O2	DENV2 CPE 39 (no result: CaV13 ICDI inh)
C[C@@H]1CCCCO[C@H](CN(C)S(C)(=O)=O)[C@@H](C)CN([C@@H](C)CO)C(=O)c2cc(NC(=O)Cc3ccccc3)ccc2O1	none (no result: CaV13 ICDI inh)
CC1=Nc2ccccc2/C1=C/c1c(N)n2c(S(=O)(=O)C(C)C)nsc2nc1=O	none (no result: SIRT5 inh, DENV2 CPE)
COc1ccc2c3c(n(C)c2c1)[C@@H](CO)NCC31CCN(Cc2ccccc2F)CC1	none (no result: SIRT5 inh, CaV13 ICDI inh, S100A4 inh HTS)
CO[C@H]1CN(C)C(=O)c2ccc(NC(=O)CC(F)(F)F)cc2OC[C@H](C)N(C(=O)c2ccccc2F)C[C@H]1C	none (no result: CaV13 ICDI inh)
N#Cc1cccc(-c2ccc([C@H]3[C@@H](CO)N4CCCCN(C(=O)Nc5ccc(F)cc5)C[C@@H]34)cc2)c1	none (no result: CaV13 ICDI inh)
Cc1ccc(-c2ccc(C3[C@@H]4CN(C(=O)Nc5ccc(C(F)(F)F)cc5)C[C@H]3N4)cc2)cc1 (some centres not stated)	none (no result: CaV13 ICDI inh)
O=C(NNC(=O)c1cccs1)c1cccnc1	none
O=C(Cc1nc2ccccc2[nH]c1=O)c1ccccc1	CaV13 ICDI inh 57.9
CC1(C#N)c2ccccc2C(Br)=CN1C(=O)c1ccccc1 (configuration not stated)	DENV2 CPE 30.9 (no result: SIRT5 inh)
CN(C)C(=O)c1ccc(-c2ccc([C@@H]3[C@@H](CO)N4CCCCN(CC5CC5)C[C@@H]34)cc2)cc1	S100A4 inh HTS 108.9 (no result: CaV13 ICDI inh)
Cc1ccc(-n2ncc3c2CCCC3NC(=O)c2ccoc2)cc1C (configuration not stated)	none
O=C(NCc1ccc(F)cc1)C1CC(=O)N(C2CCCCC2)C1 (configuration not stated)	SIRT5 inh 31
Cc1cc2c(cc1C)-n1nnnc1C(N(Cc1ccccc1)Cc1ccccc1)C(=O)N2 (configuration not stated)	none (no result: MLL AF4-AF9 inh)
COc1ccc(C2NC(=S)N(Cc3ccc(Cl)cc3)C(C)=C2C(C)=O)cc1 (configuration not stated)	none (no result: MLL AF4-AF9 inh)
CO[C@@H]1CN(C)C(=O)c2cc(NC(=O)Nc3ccccc3F)ccc2OC[C@@H](C)N(C)C[C@@H]1C	none (no result: CaV13 ICDI inh)
OC[C@H]1Nc2ccc(-c3cccc(F)c3)cc2[C@H]2[C@@H]1CCN2Cc1ccc(F)cc1	none (no result: CaV13 ICDI inh)
C[C@H]1CCCCO[C@@H](CN(C)C(=O)Nc2cccc3ccccc23)[C@@H](C)CN([C@@H](C)CO)C(=O)c2cc(NS(=O)(=O)c3ccccc3)ccc2O1	DENV2 CPE inconclusive (no result: CaV13 ICDI inh)
C[C@@H]1CCCCO[C@H](CN(C)C(=O)Nc2ccc(C(F)(F)F)cc2)[C@H](C)CN([C@@H](C)CO)C(=O)c2cc(NC(=O)c3ccncc3)ccc2O1	DENV2 CPE 21.9 (no result: CaV13 ICDI inh)
CN1C(=O)c2cc(NC(=O)C3CCCCC3)ccc2OC[C@H]2O[C@@H](CC(=O)NCc3ccccc3F)CC[C@H]21	none (no result: CaV13 ICDI inh)
C[C@H]1CN([C@@H](C)CO)C(=O)Cc2cc(NS(=O)(=O)c3ccc(F)cc3)ccc2O[C@H]1CN(C)CC1CCCCC1	SIRT5 inh 17 (no result: CaV13 ICDI inh)
C[C@@H]1CN([C@@H](C)CO)C(=O)c2cc(NC(=O)Nc3ccccc3)ccc2O[C@@H](C)CCCCO[C@@H]1CN(C)C(=O)CCC(F)(F)F	none (no result: CaV13 ICDI inh)
C[C@@H]1CN([C@@H](C)CO)C(=O)CCCn2nncc2CO[C@H]1CN(C)Cc1ccc(Cl)c(Cl)c1	SIRT5 inh 16!
CCCC(=O)Nc1ccc2c(c1)C(=O)N(C)[C@H]1CC[C@@H](CC(=O)Nc3ccccc3)O[C@H]1CO2	none (no result: CaV13 ICDI inh)
CC(=O)N1CC2(C1)[C@@H](c1ccc(-c3ccc(F)cc3)cc1)[C@@H](CO)N2C(C)=O	DENV2 CPE 78.2 (no result: CaV13 ICDI inh)
O=C(OCCc1cc2ccccc2c(=O)o1)c1ccc(F)cc1	SIRT5 inh 33
Cc1noc(C)c1S(=O)(=O)Nc1cccc2c1O[C@H](CN(C)Cc1ccccc1)[C@H](C)CN([C@H](C)CO)C2=O	none (no result: CaV13 ICDI inh)
C[C@@H]1CN([C@H](C)CO)S(=O)(=O)c2ccc(C3=CCCCC3)cc2O[C@@H]1CN(C)Cc1cncnc1	S100A4 inh HTS 107 (no result: CaV13 ICDI inh)
COC(=O)[C@]1(CO)N=C(c2ccc(OCCCO)cc2)O[C@@H]1c1ccccc1CN=[N+]=[N-]	DENV2 CPE 51 (no result: CaV13 ICDI inh)
O=C(c1ccccc1)c1c2c(cc3sc4ccccc4[n+]13)-c1cccc3cccc-2c13	none (no result: SIRT5 inh, MLL AF4-AF9 inh, DENV2 CPE, S100A4 inh HTS)
N#C[C@@H]1[C@H](c2ccc(C#CC3CCCC3)cc2)[C@@H](CO)N1S(=O)(=O)c1ccccc1	DENV2 CPE 50.4 (no result: CaV13 ICDI inh)
C[C@@H]1CN([C@H](C)CO)C(=O)c2cc(NS(=O)(=O)c3ccc(F)cc3)ccc2O[C@@H](C)CCCCO[C@H]1CN(C)Cc1ccncc1	DENV2 CPE 50.6 (no result: CaV13 ICDI inh)
COc1ccc(NC(=O)N(C)C[C@H]2OCCCC[C@H](C)Oc3ccc(NC(=O)Nc4cccc5ccccc45)cc3C(=O)N([C@H](C)CO)C[C@@H]2C)cc1	none (no result: SIRT5 inh, MLL AF4-AF9 inh, CaV13 ICDI inh, S100A4 inh HTS)
CCc1nc2c(OCc3ccc(Cl)cc3Cl)cccn2c1N(C)C(=O)CC(C)C	none (no result: SIRT5 inh)
CO[C@H]1CN(C)C(=O)c2cc(NC(=O)Nc3ccc(Cl)cc3)ccc2OC[C@@H](C)N(C)C[C@H]1C	none (no result: CaV13 ICDI inh)
CCOC(=O)c1c(SCCN2CCCCC2)n(-c2ccccc2)c(=S)n(-c2ccccc2)c1=O	DENV2 CPE 23
Cc1ccccc1-c1ccc([C@@H]2[C@@H](CO)N3CCCCN(CC4CC4)C[C@H]23)cc1	DENV2 CPE 52.2 (no result: CaV13 ICDI inh)
